Measurements taken from ChEMBL document CHEMBL3576774, “Dactylomelane diterpenes from the sea hare Aplysia depilans” (J Nat Prod, 2015).

Experiments:
Format in all cases: functional, cell-based
[1] = system: HeLa; test: Cytotoxic activity against human HeLa cells assessed as reduction in cell growth incubated for 48 hrs by MTT assay
Summary of the method: (§1)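 Monolayers maintained in DMEM with 10% FBS, penicillin/streptomycin at 37 °C, 5% CO2, and passaged at 80–90% confluence. Log-phase cells were seeded at 1 × 10^5 cells/mL and allowed to attach for 24 h. They were then exposed to DMSO-diluted compounds at various concentrations for 48 h. MTT was added at 0.5 mg/mL final for 4 h, dissolved in HCl/2-propanol, and read at 545 nm. Triplicates; IC50 from 3–4 experiments versus untreated control.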

[2] = system: MCF7; test: Cytotoxic activity against human MCF7 cells assessed as reduction in cell growth incubated for 48 hrs by MTT assay; summary of the method: as §1
[3] = system: A-431; test: Cytotoxic activity against human A431 cells assessed as reduction in cell growth incubated for 48 hrs by MTT assay; conditions: A-431, 48 h; summary of the method: as §1
[4] = system: HepG2; test: Cytotoxic activity against human HepG2 cells assessed as reduction in cell growth incubated for 48 hrs by MTT assay; summary of the method: as §1
[5] = system: A549; test: Cytotoxic activity against human A549 cells assessed as reduction in cell growth incubated for 48 hrs by MTT assay; summary of the method: as §1

Structure (SMILES): C=CC(C)(O)CC[C@@H]1C(=C)CC[C@H](Br)[C@@]1(C)CCC(O)C(C)(C)Cl (relative stereo)
- IC50 ([1]; Homo sapiens, HeLa, 48 h): 61 µM
- IC50 ([2]; Homo sapiens, MCF7, 48 h): 71.5 µM
- IC50 [3]: > 100 µM
- IC50 ([4]; Homo sapiens, HepG2, 48 h): 48.7 µM
- IC50 ([5]; Homo sapiens, A549, 48 h): 94.1 µM

Structure (SMILES): C=CC(C)(O)CC[C@@H]1C(=C)CC[C@H](Br)[C@@]1(C)CCC(OC)C(C)(C)O (relative stereo)
- IC50 ([1]; Homo sapiens, HeLa, 48 h): > 100 µM
- IC50 ([2]; Homo sapiens, MCF7, 48 h): > 100 µM
- IC50 [3]: > 100 µM
- IC50 ([4]; Homo sapiens, HepG2, 48 h): > 100 µM
- IC50 ([5]; Homo sapiens, A549, 48 h): > 100 µM

Structure (SMILES): C=CC(C)(O)CC[C@H]1[C@](C)(CCC=C(C)C)[C@@H](Br)CC[C@@]1(C)O (some centres undefined)
- IC50 ([1]; Homo sapiens, HeLa, 48 h): 91.7 µM
- IC50 ([2]; Homo sapiens, MCF7, 48 h): 78 µM
- IC50 [3]: > 100 µM
- IC50 ([4]; Homo sapiens, HepG2, 48 h): > 100 µM
- IC50 ([5]; Homo sapiens, A549, 48 h): > 100 µM

Structure (SMILES): C=CC(C)(O)CC[C@@H]1C(=C)CC[C@H](Br)[C@@]1(C)CCC(O)C(=C)C (relative stereo)
- IC50 ([1]; Homo sapiens, HeLa, 48 h): > 100 µM
- IC50 ([2]; Homo sapiens, MCF7, 48 h): > 100 µM
- IC50 [3]: > 100 µM
- IC50 ([4]; Homo sapiens, HepG2, 48 h): > 100 µM
- IC50 ([5]; Homo sapiens, A549, 48 h): > 100 µM

Structure (SMILES): C=CC(C)(O)CC[C@@H]1C(=C)CC[C@H](Br)[C@@]1(C)CCC1OC1(C)C (relative stereo)
- IC50 ([1]; Homo sapiens, HeLa, 48 h): 57.9 µM
- IC50 ([2]; Homo sapiens, MCF7, 48 h): 71.7 µM
- IC50 [3]: > 100 µM
- IC50 ([4]; Homo sapiens, HepG2, 48 h): 53.8 µM
- IC50 ([5]; Homo sapiens, A549, 48 h): > 100 µM

Structure (SMILES): C=CC(C)(O)CC[C@@H]1C(=C)CC[C@H](Br)[C@@]1(C)CCC(O)C(C)(C)O (relative stereo)
- IC50 ([1]; Homo sapiens, HeLa, 48 h): > 100 µM
- IC50 ([2]; Homo sapiens, MCF7, 48 h): > 100 µM
- IC50 [3]: > 100 µM
- IC50 ([4]; Homo sapiens, HepG2, 48 h): > 100 µM
- IC50 ([5]; Homo sapiens, A549, 48 h): > 100 µM

Structure (SMILES): C=CC(C)(O)CC[C@@H]1C(=C)CC[C@H](Br)[C@@]1(C)CCC(=O)C(C)C (some centres undefined)
- IC50 ([1]; Homo sapiens, HeLa, 48 h): 71.4 µM
- IC50 ([2]; Homo sapiens, MCF7, 48 h): > 100 µM
- IC50 [3]: > 100 µM
- IC50 ([4]; Homo sapiens, HepG2, 48 h): > 100 µM
- IC50 ([5]; Homo sapiens, A549, 48 h): > 100 µM

Structure (SMILES): CCCCCCCCCCCCCCCCOP(=O)([O-])OCC[N+](C)(C)C [MILTEFOSINE]
- IC50 ([1]; Homo sapiens, HeLa, 48 h): 16.5 µM
- IC50 ([2]; Homo sapiens, MCF7, 48 h): 9.2 µM
- IC50 [3]: 12 µM
- IC50 ([4]; Homo sapiens, HepG2, 48 h): 26.3 µM
- IC50 ([5]; Homo sapiens, A549, 48 h): 8.5 µM

Structure (SMILES): C=CC(C)(O)CC[C@@H]1C(=C)CC[C@H](Br)[C@@]1(C)CCC(Br)C(C)(C)O (relative stereo; 2)
- IC50 ([1]; hela): 47.4 µM
- IC50 ([2]; mcf7): 60.7 µM
- IC50 ([4]; hepg2): 66.3 µM
- IC50 ([5]; a549): 86.9 µM

Structure (SMILES): C=CC(C)(O)CC[C@@H]1C(=C)CC[C@H](Br)[C@@]1(C)CCC(Br)C(C)(C)O (relative stereo; 3)
- IC50 ([1]; Homo sapiens, HeLa, 48 h): 91.8 µM
- IC50 ([2]; Homo sapiens, MCF7, 48 h): > 100 µM
- IC50 [3]: > 100 µM
- IC50 ([4]; Homo sapiens, HepG2, 48 h): > 100 µM
- IC50 ([5]; Homo sapiens, A549, 48 h): > 100 µM
